Test [1] addresses T1, α-amylase from porcine pancreas (Sus scrofa, UniProt P00690).
T1 sequence (P00690 16-511): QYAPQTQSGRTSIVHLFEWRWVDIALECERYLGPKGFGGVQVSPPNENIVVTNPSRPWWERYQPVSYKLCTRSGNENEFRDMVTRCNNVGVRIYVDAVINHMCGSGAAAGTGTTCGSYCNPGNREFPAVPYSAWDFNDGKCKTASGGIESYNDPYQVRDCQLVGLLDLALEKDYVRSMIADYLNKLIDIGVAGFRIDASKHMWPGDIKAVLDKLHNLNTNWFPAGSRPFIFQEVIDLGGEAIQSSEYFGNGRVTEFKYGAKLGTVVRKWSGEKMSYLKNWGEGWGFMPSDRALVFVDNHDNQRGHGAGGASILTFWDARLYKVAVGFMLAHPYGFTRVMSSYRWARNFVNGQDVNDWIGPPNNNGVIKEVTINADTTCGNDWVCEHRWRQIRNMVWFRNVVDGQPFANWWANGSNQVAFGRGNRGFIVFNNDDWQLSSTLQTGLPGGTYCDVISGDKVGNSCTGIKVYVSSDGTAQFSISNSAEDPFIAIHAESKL
Nature of the test: α-amylase inhibition assay. The class given is biochemical.

For test [2], the target named is T1, α-amylase from porcine pancreas. Nature of the test: α-amylase inhibition kinetics. It counts as biochemical. The note with it: for type (mechanism) of α-amylase inhibition: Lineweaver–Burk plot, starch 0.5 to 2.5%. In outline: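 Porcine pancreatic enzyme (1151 U mg−1 protein) diluted in 0.2 mol L−1 phosphate buffer, pH 6, preincubated with test compound (6.25–50 μM) 5 min at 25 °C. Soluble starch (0.5–2.5%) then added, 10 min at 25 °C. Reducing sugar measured with DNS (boiling water, 15 min) at 540 nm against a glucose standard curve. Inhibition type taken from Lineweaver–Burk plots, Vmax and KM by graph fitting.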

Data on 14 molecules can be found in publication PMC10840089 (RSC Advances, 2024).

Molecules are shown by their SMILES. “Also recorded” adds a separate entry of the source.

For the molecule `C=C1CC[C@@H]2C(C)(C)C(=O)CC[C@@]2(C)[C@@H]1COc1ccc2ccc(=O)oc2c1` [Compound 2, 7-(((1R,4aS,8aR)-5,5,8a-trimethyl-2-methylene-6-oxodecahydronaphthalen-1-yl)methoxy)-2H-chromen-2-one], the IC50 (in general, the midpoint of a concentration-inhibition curve) in test [1] is 25 ± 0.99 µM. `C=C1CC[C@@H]2C(C)(C)C(=O)/C(=C/c3ccccc3)C[C@@]2(C)[C@@H]1COc1ccc2ccc(=O)oc2c1` [Compound 3a, 7-(((1R,4aS,8aR)-7-((E)-benzylidene)-5,5,8a-trimethyl-2-methylene-6-oxodecahydronaphthalen-1-yl)methoxy)-2H-chromen-2-one] came in with a 50% inhibitory concentration (IC50) in test [1] of 29 ± 0.65 µM. With `C=C1CC[C@@H]2C(C)(C)C(=O)/C(=C/c3ccc4ccccc4c3)C[C@@]2(C)[C@@H]1COc1ccc2ccc(=O)oc2c1` [Compound 3b, 7-(((1R,4aS,8aR,E)-5,5,8a-trimethyl-2-methylene-7-(naphthalen-2-ylmethylene)-6-oxodecahydronaphthalen-1-yl)methoxy)-2H-chromen-2-one], in test [1], the IC50 came to 14.4 ± 0.3 µM. With `C=C1CC[C@@H]2C(C)(C)C(=O)/C(=C/c3ccc(F)cc3)C[C@@]2(C)[C@@H]1COc1ccc2ccc(=O)oc2c1` [Compound 3c, 7-(((1R,4aS,8aR)-7-((E)-4-fluorobenzylidene)-5,5,8a-trimethyl-2-methylene-6-oxodecahydronaphthalen-1-yl)methoxy)-2H-chromen-2-one], the 50% inhibitory concentration (IC50) in test [1] was determined as 13.2 ± 0.73 µM.

On to `C=C1CC[C@@H]2C(C)(C)C(=O)/C(=C/c3ccc(Cl)cc3)C[C@@]2(C)[C@@H]1COc1ccc2ccc(=O)oc2c1` [Compound 3d, 7-(((1R,4aS,8aR)-7-((E)-4-chlorobenzylidene)-5,5,8a-trimethyl-2-methylene-6-oxodecahydronaphthalen-1-yl)methoxy)-2H-chromen-2-one], for which the IC50 in test [1] worked out at 17.2 ± 0.5 µM. With `C=C1CC[C@@H]2C(C)(C)C(=O)/C(=C/c3ccc(Br)cc3)C[C@@]2(C)[C@@H]1COc1ccc2ccc(=O)oc2c1` [Compound 3e, 7-(((1R,4aS,8aR)-7-((E)-4-bromobenzylidene)-5,5,8a-trimethyl-2-methylene-6-oxodecahydronaphthalen-1-yl)methoxy)-2H-chromen-2-one], in test [1], it took 15.4 ± 0.29 µM to reach half-maximal inhibition (IC50). `C=C1CC[C@@H]2C(C)(C)C(=O)/C(=C/c3ccc(C)cc3)C[C@@]2(C)[C@@H]1COc1ccc2ccc(=O)oc2c1` [Compound 3f, 7-(((1R,4aS,8aR)-5,5,8a-trimethyl-7-((E)-4-methylbenzylidene)-2-methylene-6-oxodecahydronaphthalen-1-yl)methoxy)-2H-chromen-2-one] showed a 50% inhibitory concentration (IC50) in test [1] of 22.3 ± 0.9 µM.

Molecule `C=C1CC[C@@H]2C(C)(C)C(=O)/C(=C/c3ccc(C(C)(C)C)cc3)C[C@@]2(C)[C@@H]1COc1ccc2ccc(=O)oc2c1` [Compound 3g, 7-(((1R,4aS,8aR)-7-((E)-4-(tert-butyl)benzylidene)-5,5,8a-trimethyl-2-methylene-6-oxodecahydronaphthalen-1-yl)methoxy)-2H-chromen-2-one] showed a 50% inhibitory concentration (IC50) in test [1] of 22.7 ± 0.86 µM.

On to `C=C1CC[C@@H]2C(C)(C)C(=O)/C(=C/c3ccc(OC)cc3)C[C@@]2(C)[C@@H]1COc1ccc2ccc(=O)oc2c1` [Compound 3h, 7-(((1R,4aS,8aR)-7-((E)-4-methoxybenzylidene)-5,5,8a-trimethyl-2-methylene-6-oxodecahydronaphthalen-1-yl)methoxy)-2H-chromen-2-one], for which the 50% inhibitory concentration (IC50) in test [1] stood at 13.5 ± 0.54 µM.

In test [1], `C=C1CC[C@@H]2C(C)(C)C(=O)/C(=C/c3ccccc3OC)C[C@@]2(C)[C@@H]1COc1ccc2ccc(=O)oc2c1` [Compound 3i, 7-(((1R,4aS,8aR)-7-((E)-2-methoxybenzylidene)-5,5,8a-trimethyl-2-methylene-6-oxodecahydronaphthalen-1-yl)methoxy)-2H-chromen-2-one] gave a half-inhibitory concentration (IC50) of 14.5 ± 0.3 µM. In turn, `C=C1CC[C@@H]2C(C)(C)C(=O)/C(=C/c3ccc(OC)c(OC)c3)C[C@@]2(C)[C@@H]1COc1ccc2ccc(=O)oc2c1` [Compound 3j, 7-(((1R,4aS,8aR)-7-((E)-3,4-dimethoxybenzylidene)-5,5,8a-trimethyl-2-methylene-6-oxodecahydronaphthalen-1-yl)methoxy)-2H-chromen-2-one] yielded an IC50 in test [1] of 13 ± 0.96 µM. The “type (mechanism) of α-amylase inhibition” value in test [2] was “non-competitive inhibition”.

In test [1], `C=C1CC[C@@H]2C(C)(C)C(=O)/C(=C/c3cccc(OC(F)(F)C(F)F)c3)C[C@@]2(C)[C@@H]1COc1ccc2ccc(=O)oc2c1` [Compound 3k, 7-(((1R,4aS,8aR)-5,5,8a-trimethyl-2-methylene-6-oxo-7-((E)-3-(1,1,2,2-tetrafluoroethoxy)benzylidene)decahydronaphthalen-1-yl)methoxy)-2H-chromen-2-one] gave a half-maximal inhibitory concentration (IC50) of 7.24 ± 0.36 µM. Further, in test [2], the affinity corresponds to a Ki of 1.02 µM and the “type (mechanism) of α-amylase inhibition” value is given as “mixed competitive-non-competitive inhibitors”. Consider `C=C1CC[C@@H]2C(C)(C)C(=O)/C(=C/c3ccc(N(C)C)cc3)C[C@@]2(C)[C@@H]1COc1ccc2ccc(=O)oc2c1` [Compound 3l, 7-(((1R,4aS,8aR)-7-((E)-4-(dimethylamino)benzylidene)-5,5,8a-trimethyl-2-methylene-6-oxodecahydronaphthalen-1-yl)methoxy)-2H-chromen-2-one], for which, in test [1], it took 10.8 ± 0.6 µM to reach half-maximal inhibition (IC50). Further, in test [2], the “type (mechanism) of α-amylase inhibition” value was “mixed competitive-non-competitive inhibitors”. Regarding `C=C1CC[C@@H]2C(C)(C)C(=O)/C(=C/c3ccc(N4CCCC4)cc3)C[C@@]2(C)[C@@H]1COc1ccc2ccc(=O)oc2c1` [Compound 3m, 7-(((1R,4aS,8aR)-5,5,8a-trimethyl-2-methylene-6-oxo-7-((E)-4-(pyrrolidin-1-yl)benzylidene)decahydronaphthalen-1-yl)methoxy)-2H-chromen-2-one], the concentration for half-maximal inhibition (IC50) in test [1] turned out to be 8.83 ± 0.22 µM. Moreover, the “type (mechanism) of α-amylase inhibition” value in test [2] is given as “mixed non-competitive-uncompetitive inhibitor; also recorded: mixed non-competitive-uncompetitive inhibition”.
